Source: ChEMBL document CHEMBL2384909, “Development of Novel Alkene Oxindole Derivatives As Orally Efficacious AMP-Activated Protein Kinase Activators” (ACS Med Chem Lett, 2013)
Activity calls are given as the source filed them. The calls are words filed in the database; no cut-off is given here.

What was measured:
[1] = Terminal half life in Wistar rat at 2 mg/kg, iv by LC-MS/MS analysis; format: ADME, organism-based; set-up: dose 2 mg/kg, route intravenous; settings: in vivo, read-out: beta t1/2 (converted)
[2] = system: Mus musculus; assay: Antidiabetic activity in diet-induced obese C57BL/6J mouse assessed as increase in insulin tolerance at 15 to 150 mg/kg, po qd for 4 weeks by insulin tolerance test relative to control; format: functional, organism-based
[3] = system: Mus musculus; assay: Upregulation of PDK4 gene expression in C57BL/6J mouse muscles at 15 to 150 mg/kg, po; format: functional, organism-based; settings: Muscle tissue
[4] = molecular target: Serine/threonine-protein kinase MARK2 (Homo sapiens) (UniProt Q7KZI7); assay: Activity at MARK2 (unknown origin)
[5] = molecular target: Cytochrome P450 2D6 (Homo sapiens, UniProt P10635); assay: Inhibition of CYP2D6 (unknown origin); format: ADME
[6] = AUC (0 to 24 hrs) in Wistar rat at 2 mg/kg, iv by LC-MS/MS analysis; format: ADME, organism-based; set-up: time < 24 hr, dose 2 mg/kg, route intravenous; settings: plasma
[7] = system: L6; assay: Activation of AMPK in rat L6 cells assessed as stimulation of glucose uptake after 15 mins; format: cell-based
[8] = system: Mus musculus; assay: Upregulation of CPT1 gene expression in C57BL/6J mouse muscles at 15 to 150 mg/kg, po; format: functional, organism-based; settings: Muscle tissue
[9] = AUC (0 to infinity) in Wistar rat at 10 mg/kg, po by LC-MS/MS analysis; format: ADME, organism-based; set-up: time infinity, dose 10 mg/kg, route oral; settings: plasma
[10] = molecular target: AMPK alpha2/beta1/gamma1 (Homo sapiens, UniProt P54619+P54646+Q9Y478); assay: Activation of recombinant AMPK alpha2beta1gamma1 (unknown origin) after 2 hrs by scintillation proximity assay; format: protein-complex assay
Outline: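 Activation of bacterially expressed AMPK α2β1γ1 was measured by scintillation proximity assay. Efficacy is expressed relative to AMP.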

[11] = Half life in Wistar rat at 10 mg/kg, po by LC-MS/MS analysis; format: ADME, organism-based; set-up: dose 10 mg/kg, route oral; settings: in vivo
[12] = Plasma concentration in Wistar rat at 10 mg/kg, po after 4 hrs by LC-MS/MS analysis; format: ADME, organism-based; set-up: dose 10 mg/kg, route oral
[13] = system: Mus musculus; assay: Antidiabetic activity in diet-induced obese C57BL/6J mouse assessed as reduction in plasma triglyceride at 150 mg/kg, po qd for 4 weeks (reference value: 0.62 +/- 0.02 mM); format: functional
[14] = AUC (0 to 24 hrs) in Wistar rat at 10 mg/kg, po by LC-MS/MS analysis; format: ADME, organism-based; set-up: time < 24 hr, dose 10 mg/kg, route oral; settings: plasma
[15] = system: Mus musculus; assay: Antidiabetic activity in diet-induced obese C57BL/6J mouse assessed as improved glucose tolerance at 50 to 150 mg/kg, po qd for 4 weeks by glucose tolerance test
[16] = system: Mus musculus; assay: Upregulation of COX5B gene expression in C57BL/6J mouse muscles at 15 to 150 mg/kg, po; format: functional, organism-based; settings: Muscle tissue
[17] = system: Mus musculus; assay: Antidiabetic activity in diet-induced obese C57BL/6J mouse assessed as reduction in plasma triglyceride at 15 mg/kg, po qd for 4 weeks (reference value: 0.62 +/- 0.02 mM); format: functional
[18] = molecular target: Maternal embryonic leucine zipper kinase (Homo sapiens) (UniProt Q14680); assay: Activity at MELK (unknown origin)
[19] = system: L6; assay: Induction of AMPK phosphorylation in rat L6 cells by Western blotting analysis; format: cell-based

Chain of Cytochrome P450 2D6 (P10635 whole entry): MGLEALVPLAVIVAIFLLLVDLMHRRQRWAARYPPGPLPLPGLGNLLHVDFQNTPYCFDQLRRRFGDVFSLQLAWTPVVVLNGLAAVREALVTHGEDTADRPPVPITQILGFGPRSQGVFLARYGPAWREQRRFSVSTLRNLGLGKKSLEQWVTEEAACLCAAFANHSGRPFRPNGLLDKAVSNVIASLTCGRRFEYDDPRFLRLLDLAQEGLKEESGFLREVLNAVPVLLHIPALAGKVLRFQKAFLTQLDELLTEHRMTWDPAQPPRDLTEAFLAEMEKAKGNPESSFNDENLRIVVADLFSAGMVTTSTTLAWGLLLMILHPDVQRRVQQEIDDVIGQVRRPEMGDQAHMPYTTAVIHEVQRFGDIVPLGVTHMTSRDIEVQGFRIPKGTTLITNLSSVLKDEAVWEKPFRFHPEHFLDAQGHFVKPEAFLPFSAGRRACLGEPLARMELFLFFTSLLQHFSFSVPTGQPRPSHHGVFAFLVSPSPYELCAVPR
Chain of AMPK alpha2/beta1/gamma1 (P54646 whole entry): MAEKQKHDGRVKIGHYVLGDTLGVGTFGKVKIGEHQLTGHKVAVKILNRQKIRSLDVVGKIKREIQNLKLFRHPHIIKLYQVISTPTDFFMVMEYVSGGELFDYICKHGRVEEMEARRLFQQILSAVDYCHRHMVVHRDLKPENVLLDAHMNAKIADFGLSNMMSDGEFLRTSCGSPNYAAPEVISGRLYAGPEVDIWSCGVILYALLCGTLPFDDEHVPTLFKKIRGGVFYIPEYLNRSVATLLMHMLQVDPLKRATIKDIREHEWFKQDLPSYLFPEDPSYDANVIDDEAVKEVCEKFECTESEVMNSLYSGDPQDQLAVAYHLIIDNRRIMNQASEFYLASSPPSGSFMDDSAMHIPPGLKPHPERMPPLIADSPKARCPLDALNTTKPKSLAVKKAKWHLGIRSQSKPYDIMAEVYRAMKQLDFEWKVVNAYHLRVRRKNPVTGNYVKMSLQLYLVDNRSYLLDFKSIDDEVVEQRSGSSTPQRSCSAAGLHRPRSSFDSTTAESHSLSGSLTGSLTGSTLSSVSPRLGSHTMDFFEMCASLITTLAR
Chain of AMPK alpha2/beta1/gamma1 (P54619 whole entry): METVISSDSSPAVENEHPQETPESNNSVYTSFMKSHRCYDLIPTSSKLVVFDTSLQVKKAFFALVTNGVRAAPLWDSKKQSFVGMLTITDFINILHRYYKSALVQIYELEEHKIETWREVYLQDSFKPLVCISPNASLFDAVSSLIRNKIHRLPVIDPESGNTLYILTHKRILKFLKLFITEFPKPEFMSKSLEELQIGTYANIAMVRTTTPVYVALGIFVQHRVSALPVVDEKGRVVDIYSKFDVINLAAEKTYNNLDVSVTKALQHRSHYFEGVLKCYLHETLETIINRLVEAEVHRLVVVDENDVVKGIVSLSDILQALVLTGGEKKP
Chain of AMPK alpha2/beta1/gamma1 (Q9Y478 whole entry): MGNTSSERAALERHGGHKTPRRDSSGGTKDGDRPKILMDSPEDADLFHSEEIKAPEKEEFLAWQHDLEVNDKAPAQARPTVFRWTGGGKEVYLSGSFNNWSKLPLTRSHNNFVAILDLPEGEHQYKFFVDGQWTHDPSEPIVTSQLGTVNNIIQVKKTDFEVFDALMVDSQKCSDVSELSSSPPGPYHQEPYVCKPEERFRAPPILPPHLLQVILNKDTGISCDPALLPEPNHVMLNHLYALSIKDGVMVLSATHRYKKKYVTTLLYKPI
Chain of Maternal embryonic leucine zipper kinase (Homo sapiens) (Q14680 whole entry, looked up): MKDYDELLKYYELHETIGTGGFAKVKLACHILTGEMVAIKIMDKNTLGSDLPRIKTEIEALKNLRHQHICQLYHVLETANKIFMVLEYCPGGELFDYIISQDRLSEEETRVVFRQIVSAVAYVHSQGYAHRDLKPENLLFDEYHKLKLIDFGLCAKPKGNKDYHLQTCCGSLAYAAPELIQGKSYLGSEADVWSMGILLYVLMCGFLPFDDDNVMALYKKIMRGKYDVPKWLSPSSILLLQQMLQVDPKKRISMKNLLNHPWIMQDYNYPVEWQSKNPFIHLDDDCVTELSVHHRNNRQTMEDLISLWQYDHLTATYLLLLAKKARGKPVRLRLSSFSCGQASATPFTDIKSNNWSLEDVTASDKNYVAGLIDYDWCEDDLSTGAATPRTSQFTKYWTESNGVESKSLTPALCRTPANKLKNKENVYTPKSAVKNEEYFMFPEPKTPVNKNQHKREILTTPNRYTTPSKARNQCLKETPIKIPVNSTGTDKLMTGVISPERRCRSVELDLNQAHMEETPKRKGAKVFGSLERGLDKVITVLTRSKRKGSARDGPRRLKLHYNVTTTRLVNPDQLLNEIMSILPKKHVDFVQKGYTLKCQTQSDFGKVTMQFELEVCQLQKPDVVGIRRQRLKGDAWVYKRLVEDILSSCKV
Chain of Serine/threonine-protein kinase MARK2 (Homo sapiens) (Q7KZI7 whole entry): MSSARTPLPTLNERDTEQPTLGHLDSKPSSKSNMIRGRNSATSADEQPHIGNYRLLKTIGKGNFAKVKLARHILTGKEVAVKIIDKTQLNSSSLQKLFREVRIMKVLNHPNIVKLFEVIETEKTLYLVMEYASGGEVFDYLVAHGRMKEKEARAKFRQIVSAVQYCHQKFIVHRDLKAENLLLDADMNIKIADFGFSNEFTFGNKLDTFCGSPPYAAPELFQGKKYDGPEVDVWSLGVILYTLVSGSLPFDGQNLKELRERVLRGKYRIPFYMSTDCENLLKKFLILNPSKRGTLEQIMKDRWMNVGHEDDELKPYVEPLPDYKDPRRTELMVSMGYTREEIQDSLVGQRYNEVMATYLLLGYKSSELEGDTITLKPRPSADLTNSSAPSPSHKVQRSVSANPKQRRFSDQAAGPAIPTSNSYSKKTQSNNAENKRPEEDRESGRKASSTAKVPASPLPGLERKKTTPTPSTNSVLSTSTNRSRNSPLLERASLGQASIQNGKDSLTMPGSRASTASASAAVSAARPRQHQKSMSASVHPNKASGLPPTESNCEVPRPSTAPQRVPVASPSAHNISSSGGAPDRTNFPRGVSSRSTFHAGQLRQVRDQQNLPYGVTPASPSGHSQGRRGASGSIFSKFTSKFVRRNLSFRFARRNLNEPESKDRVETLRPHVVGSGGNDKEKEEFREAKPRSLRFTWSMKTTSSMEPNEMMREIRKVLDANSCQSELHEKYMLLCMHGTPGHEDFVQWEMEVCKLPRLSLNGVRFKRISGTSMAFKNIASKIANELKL

O=C(O)c1cccc(CN2C(=O)/C(=C(\c3ccccc3)c3ccc(Cl)cc3)c3ccccc32)c1
half-life [1]: 236 min
Activity [2]: Active
Activity [3]: Active
Activity [4]: inactive
inhibition (INH) [5]: Not Active
AUC(0-t) at 24 h [6]: 17300 ng·h/mL
Activity [7]: Dose-dependent effect
Activity [8]: Active
AUC(0-inf) [9]: 29500 ng·h/mL
EC50 [10]: 1200 nM
half-life [11]: 240 min
concentration at 4 h [12]: 3270 ng/mL
Activity [13]: 0.54 mM
AUC(0-t) at 24 h [14]: 28900 ng·h/mL
Activity [15]: Active
Activity [16]: Active
Activity [17]: 0.52 mM
Activity [18]: inactive
Activity [19]: Dose-dependent effect
